High-throughput results as filed in PubChem BioAssay.
Shown are actives, neighbours in structure and some others; about 4.3% of the full set was active somewhere.
MC4R antagonist: human MC4R antagonism in cAMP assay. AID 540295. hit rate 0.48% among 360,000. inhibition, % at 6.5 µM. MC4R-expressing cells, MTII-stimulated cAMP, LANCE TR-FRET;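 active means inhibition above its plate's cutoff, the mean of tested wells on that plate plus 3 SD, cut at about 29% in these data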;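 further: 0% = Melanotan II alone and 100% = Melanotan II plus saturating MCL0020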
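System – human MC4R-expressing U2OS cells · Also added – Melanotan II · Dosing – one concentration, 6.5 µM nominal · Timing – 30-min compound, 1-h challenge, 1-h detection, room temperature · Measured by – Eu-cAMP/anti-cAMP TR-FRET, emission 671 nm · Replicates – singlicate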
Beta2AR agonist: agonists of human beta-2 adrenergic receptor inducing internalization. hit rate 0.43% among 340,000. response, % (no concentration beside the values). P07550. Am2.2-beta2AR cells, FAP receptor internalization, flow cytometry. AID 504454;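 active means response above a set limit, near 3 SD of response in nonfluorescent compounds, cut at about 42% in these data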
TAAR1 agonist: human TAAR1 agonism; Q96RJ0; CHO RD-HGA16 TAAR1, Fluo-8 calcium fluorescence; vehicle wells 0%, saturating PEA agonist 100%; activation, % at 3 µM; hit rate 0.99% among 360,000;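 active means activation above the mean activation of all test compounds in the run plus 3 SD, cut at about 38% in these data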
Target sequence (Q96RJ0 whole entry, looked up): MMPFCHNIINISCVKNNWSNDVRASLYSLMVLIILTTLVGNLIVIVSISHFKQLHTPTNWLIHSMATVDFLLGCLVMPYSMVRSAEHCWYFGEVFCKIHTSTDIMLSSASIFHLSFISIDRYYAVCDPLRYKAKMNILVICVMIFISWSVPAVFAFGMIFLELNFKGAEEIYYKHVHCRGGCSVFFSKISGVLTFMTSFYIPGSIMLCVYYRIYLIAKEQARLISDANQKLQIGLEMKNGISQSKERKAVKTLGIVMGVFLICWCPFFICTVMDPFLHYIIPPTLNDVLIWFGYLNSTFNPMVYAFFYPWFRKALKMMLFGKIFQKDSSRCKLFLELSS
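Signal – calcium-sensitive Fluo-8 signal, excitation 470-495, emission 515-575 nm · System – RD-HGA16 (CHO) cells co-expressing Gα16 and hTAAR1 · Incubation – 17-24 h seeding, 75 min 37 °C dye, 30 min RT · Compound dosing – 3 µM single concentration · Repeats – no replicates (n 1)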
TAAR1 antag: antagonists of human TAAR1; Q96RJ0; CHO RD-HGA16 TAAR1, Fluo-8 calcium fluorescence, antagonist; inhibition, % at 3 µM; hit rate 1.5% among 360,000; AID 624466;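 active means inhibition above a per-plate cutoff, the mean inhibition of test compounds on that plate plus 3 SD, cut at about 49% in these data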;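 further: 0% = DMSO plus EC80 beta-PEA response and 100% = DMSO alone without agonist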
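test system = CHO RD-HGA16 cells bearing hTAAR1 | replication = singlicate | controls = DMSO-only wells and EC80 β-PEA-stimulated wells | reagent = EC80 β-phenethylamine stimulus | read-out basis = percent inhibition of PEA-evoked calcium signal, max/basal emission ratio | schedule = seeding 17-24 h prior, 75-min 37 °C, 30-min RT dye loading | signal = kinetic Fluo-8 calcium fluorescence measurement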
MC4R barr agon: human MC4R agonism via beta-arrestin; U2OS MC4R beta-arrestin complementation, luminescence; percent of melanotan II response, DMSO zero; activation, % at 8.9 µM; hit rate 0.98% among 360,000; P32245;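 active means activation above a per-plate cutoff, the mean activation of sample wells on that plate plus 3 SD, cut at about 8% in these data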
m5-HT2A agonist: mouse HTR2A agonism via beta-arrestin recruitment; hit rate 0.66% among 360,000; CHO-K1 mHTR2A beta-arrestin complementation, luminescence; percent of 30 µM serotonin response; P35363; activation, % at 7.6 µM;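 active means activation above a run cutoff, the mean activation of all tested compounds plus 3 SD, cut at about 14% in these data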;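 further: 0% = plate median of compound wells and 100% = 30 µM serotonin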
* marks the source's active call; other numbers are inactive results; x = no result shown.

SMILES	MC4R antagonist	Beta2AR agonist	TAAR1 agonist	TAAR1 antag	MC4R barr agon	m5-HT2A agonist
COc1ccc(-c2cc(C(=O)OC3CCOC3=O)c3ccccc3n2)cc1 (configuration not stated)	12	0	5	53*	-2	-2
COc1ccccc1Nc1ccc(NC(=O)c2cccc([N+](=O)[O-])c2C)cc1	9	7	-1	51*	-2	-18
O=C(NCCN1CCN(Cc2ccccc2)CC1)Nc1cc(Cl)cc(Cl)c1	3	16	44*	23	7	-12
CC(C)(C)c1nn(-c2ccccc2)c2[nH]c(=O)c(CNCc3ccco3)cc12	8	-3	7	-3	2	-2
CCN(CC)S(=O)(=O)c1ccc(/C=C/C(=O)O)cc1	4	7	-1	14	1	2
NS(=O)(=O)c1ccc(OCCCN2CCC(C(O)(c3ccccc3)c3ccccc3)CC2)cc1	x	x	6	-4	x	x
CC1Cc2ccccc2N1C(=O)CCS(=O)(=O)c1ccc2c(c1)NC(=O)CS2 (configuration not stated)	6	-3	7	-18	-1	8
CCOc1ccc(NC(=O)/C=C/c2ccc(OC)cc2)c([N+](=O)[O-])c1	-3	-18	4	7	-1	1
Cc1cccc(NC(=S)NC(=O)c2ccc(-c3ccccc3)cc2)n1	19	-5	0	-18	4	-4
COCCNC(=O)C1(C)CCCN(C(=O)Cc2ccc3ccccc3c2)C1 (configuration not stated)	3	x	2	-21	-1	0
N#C/C(=C\c1cccc(NC(=O)c2ccccc2Cl)c1)C(=O)NCCc1ccccc1	2	43*	12	34	-4	-4
Cc1ccsc1C(=O)OCC(=O)Nc1sccc1C(N)=O	-4	0	42*	24	-2	-4
O=C(Cn1cc(C(F)(F)F)cc(Cl)c1=O)Nc1cccc(Cl)c1	15	-10	3	6	6	-1
COC(=O)C1=C(C)N(C)C(=NCc2cccc(C(F)(F)F)c2)NC1c1ccccc1 (configuration not stated)	x	x	8	-3	x	x
Cc1ccc(SCc2c(C(=O)N/N=C/c3ccncc3)nnn2-c2nonc2N)cc1	16	-2	12	50*	5	3
O=C(NCCOc1ccccc1)c1cc(C(=O)NCCOc2ccccc2)cc([N+](=O)[O-])c1	7	-3	14	66*	-2	0
CCOc1ccc(/C=C/C(=O)Nc2ccc(N3CCOCC3)cc2)cc1	8	-1	11	-11	8.9*	0
COc1cc(C(=O)NC(c2ccccc2)c2ccccc2)cc(OC)c1OC	8	-6	13	-13	9.4*	-2
CN(Cc1nc2ccccc2c(=O)[nH]1)C(=O)c1cccc(S(=O)(=O)N2CCCC2)c1	6	0	0	3	-2	3
CCCCNc1c(-c2ccc(-c3ccc(C(C)=O)cc3)c(OC)c2)nc2cc(C)ccn12	19	13	3	56*	2	5
C/C(=N\NC(=O)CNc1cccc(C(F)(F)F)c1)c1ccc(Br)cc1	8	4	4	-36	8.3*	0
COc1cccc(N(C(=O)CCl)C(C(=O)NCCc2ccccc2)c2cccs2)c1 (configuration not stated)	5	12	34	0	3	9
Cn1nc2c3ccccc3n(Cc3ccccc3)c2nc1=S	4	-10	0	-29	0	1
Cc1c(Cl)cccc1NC(=O)COc1ccc(S(=O)(=O)N2CCOCC2)cc1	1	13	5	12	0	-1
N#Cc1c(NC(=O)c2ccccc2)sc2c1CCC2	-14	-1	14	4	-1	-1
SMILES	MC4R antagonist	Beta2AR agonist	TAAR1 agonist	TAAR1 antag	MC4R barr agon	m5-HT2A agonist
COc1cc(NC(=O)CN2C(=O)C(c3ccccc3)=NC23CCCCCC3)cc(OC)c1	1	6	-1	-21	2	-3
Cc1ccc(CN2CC=CS2(=O)=O)cc1	x	x	1	4	x	x
Cc1cc(C(=O)Nc2sc3c(c2C#N)CCC(C)C3)cs1 (configuration not stated)	1	6	14	-4	8.3*	-3
CCCCCCCCN1C(=O)[C@H](CC(=O)NCCC(C)C)C[C@@]2(C(=O)OC)CCCCC=C12	x	x	-2	-13	x	-5
CC[C@]1(C(=O)OC)[C@H]2C(=O)N(Cc3ccccc3)C(=O)[C@H]2[C@H]2CN=C(SCC(=O)c3ccccc3)N21	-3	-3	2	-2	1	-1
COc1ccc(CNC(=O)c2cccc3c(-c4cccc(C(N)=O)c4)coc23)cc1OC	7	x	21	56*	0	7
O=C(CC1NCCc2ccccc21)Nc1ccc(Oc2ccccc2)cc1 (configuration not stated)	-5	-9	42*	-2	-2	2
COc1ccccc1C1=NOC(COc2ccc3c(C)cc(=O)oc3c2)C1 (configuration not stated)	-13	44*	1	0	-1	-1
O=C(NCCN1CCN(c2ccccc2)CC1)Nc1ccc(Cl)cc1	5	-40	31	28	9.2*	-18
O=C(C1CCCN(c2ncnc3c2nc2n3CCCCC2)C1)N1CCN(c2cccc(Cl)c2)CC1 (configuration not stated)	10	4	40*	88*	0	-3
CC(C)CNC(=O)c1oc2ccccc2c1COc1ccccc1	19	-5	39*	15	-1	-3
COc1cc(NC(=O)CN2C(=O)C(=O)N(C3CCCC3)C2=O)cc(OC)c1	0	10	4	-11	-2	0
N#CCC(=O)N/N=C/c1cn(Cc2ccc(Cl)cc2Cl)c2ccccc12	1	3	2	-31	17*	-2
COc1ccccc1NC(=O)CSc1nnc(COc2ccccc2C)o1	1	7	1	-13	-1	7
O=S(=O)(c1cnc[nH]1)N1CCN(C(c2ccc(F)cc2)c2ccc(F)cc2)CC1	-3	-5	3	-41	-2	-6
CC(C)C(N)c1csc(NC(=O)Nc2cccc(C(F)(F)F)c2)n1 (configuration not stated)	0	x	22	18	-1	-7
COC(=O)[C@]12CCCCC=C1N(Cc1cccc3ccccc13)C(=O)[C@H](CC(=O)N1CCSCC1)C2	x	x	12	53*	x	1
COc1ccc(CCNC(=O)/C=C\c2ccccc2)cc1OC	1	1	4	-17	-3	4
Cc1ccc(-n2ccc(=O)c(-c3ccnc(SCc4cccc(Cl)c4)n3)n2)cc1	-8	-5	13	29	8.6*	-11
CCOC(=O)c1ccc(OCC2NCCc3cc(OC)c(OC)cc32)cc1 (configuration not stated)	1	-4	5	-5	-3	-5
COCC(=O)O[C@]1(CCN(C)CCCc2nc3ccccc3[nH]2)CCc2cc(F)ccc2[C@@H]1C(C)C	3	41	41*	41	6	-3
